# How the values were obtained:
# [1] = Stability of oncrasins in rat plasma; type: in vitro ADME; conditions: for Stability after 2 h at room temperature: bench-top, 2 h (data not shown); for Three freeze-thaw cycles stability, percent of nominal concentration: freeze −80°C / thaw RT; for Three freeze-thaw cycles stability, percent of nominal concentration / Long term -80°C (14 days) stability, percent of nominal concentration / Short-term (1h) stability, percent of nominal concentration: n=3, mean ± SD; for Short-term (1h) stability, percent of nominal concentration: room temperature bench-top 1 h
# Outline: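 Blank rat plasma was spiked at low and high QC levels, three replicates per level, then measured by LC-MS/MS against freshly prepared samples at the same concentrations. Results are percent of nominal. Short-term bench-top: room temperature for 1, 2 and 3 h. Freeze-thaw: three cycles of −80°C freezing and room-temperature thawing. Long-term: 14 days of storage.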
# [2] = Stability of processed sample; type: in vitro ADME, rat; conditions: plasma extracts; for Deviation from nominal concentration after 24 h in the auto-sampler: 24 h at 15°C (data not shown); for Auto-sampler at 15°C (1h) stability, percent of nominal concentration: n=3, mean ± SD
# Outline: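 Spiked rat plasma (50 μL) was mixed with 100 μL acetonitrile internal-standard working solution (125 ng/mL) and centrifuged at 20,800 x g for 5 min at 4°C. The supernatant extracts were held in the auto-sampler at 15°C for 1 h and 24 h. They were then compared with freshly obtained extracts at low and high QC levels in triplicate, by LC-MS/MS.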
# [3] = Pharmacokinetic study in rats after intravenous oncrasin-266 formulation; type: in vivo, Sprague-Dawley rats; conditions: mean ± SD, n=5; for AUC / Cmax: rat plasma; for Cl / Vd / t1/2: rat
# Outline: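 Male adult Sprague-Dawley rats received the prodrug formulation IV through a jugular vein cannula at 10, 25 or 50 mg/kg (n=5 per dose). Blood (200 μL) was drawn predose and at 0.0167 to 48 h into heparinized tubes. Plasma was spun at 20,800 x g for 3 min and kept at −80°C. Urine was collected over 0–24 h. Analytes were quantified by validated LC-MS/MS. Each rat's profile was analysed noncompartmentally.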
# [4] = analyte after I.V. oncrasin-266 formulation 10 mg/kg
# [5] = analyte after I.V. oncrasin-266 formulation 25 mg/kg
# [6] = analyte after I.V. oncrasin-266 formulation 50 mg/kg
Compound,Stability after 2 h at room temperature [1],Deviation from nominal concentration after 24 h in the auto-sampler [2] [%],"AUC [3, 4] [ng·h/mL]","Cmax [3, 4] [ng/mL]","AUC [3, 5] [ng·h/mL]","Cmax [3, 5] [ng/mL]","AUC [3, 6] [ng·h/mL]","Cmax [3, 6] [ng/mL]","Cl [3, 4] [L/kg]","Vd [3, 4] [L/kg]","t1/2 [3, 4] [h]","Cl [3, 5] [L/kg]","Vd [3, 5] [L/kg]","t1/2 [3, 5] [h]","Cl [3, 6] [L/kg]","Vd [3, 6] [L/kg]","t1/2 [3, 6] [h]",further results
O=Cc1cn(Cc2cccc(Cl)c2)c2ccccc12 [NSC-741908],remained stable,≤ 15,500 ± 420,1560 ± 1550,110 ± 30,330 ± 120,680 ± 420,2140 ± 1730,75.73 ± 86.14,47.04 ± 33.52,1.19 ± 0.93,254.62 ± 108.12,443.15 ± 71.91,1.31 ± 0.39,103.60 ± 67.32,137.64 ± 33.49,1.16 ± 0.52,"Three freeze-thaw cycles stability, percent of nominal concentration ([1]; nominal 1 ng/mL): 110.20 ± 6.79%; Three freeze-thaw cycles stability, percent of nominal concentration ([1]; nominal 100 ng/mL): 95.15 ± 4.53%; Long term -80°C (14 days) stability, percent of nominal concentration ([1]; nominal 1 ng/mL): 112.67 ± 2.45%; Long term -80°C (14 days) stability, percent of nominal concentration ([1]; nominal 100 ng/mL): 93.46 ± 5.62%; Short-term (1h) stability, percent of nominal concentration ([1]; nominal 1 ng/mL): 101.00 ± 12.58%; Short-term (1h) stability, percent of nominal concentration ([1]; nominal 100 ng/mL): 99.21 ± 5.62%; Auto-sampler at 15°C (1h) stability, percent of nominal concentration ([2]; nominal 1 ng/mL): 113.44 ± 6.90%; Auto-sampler at 15°C (1h) stability, percent of nominal concentration ([2]; nominal 100 ng/mL): 100.25 ± 2.67%"
OCc1cn(Cc2cccc(Cl)c2)c2ccccc12 [Oncrasin-72],remained stable,≤ 15,2220 ± 330,15550 ± 5330,7150 ± 1960,52440 ± 16750,23700 ± 7950,54790 ± 30600,4.56 ± 0.7,45.06 ± 16.70,7.01 ± 2.81,3.62 ± 0.77,42.55 ± 24.3,7.74 ± 3.95,2.30 ± 0.74,27.78 ± 10.36,8.28 ± 1.34,"Three freeze-thaw cycles stability, percent of nominal concentration ([1]; nominal 2 ng/mL): 97.53 ± 5.94%; Three freeze-thaw cycles stability, percent of nominal concentration ([1]; nominal 200 ng/mL): 101.23 ± 10.03%; Long term -80°C (14 days) stability, percent of nominal concentration ([1]; nominal 2 ng/mL): 95.02 ± 8.54%; Long term -80°C (14 days) stability, percent of nominal concentration ([1]; nominal 200 ng/mL): 89.14 ± 0.49%; Short-term (1h) stability, percent of nominal concentration ([1]; nominal 2 ng/mL): 94.87 ± 5.31%; Short-term (1h) stability, percent of nominal concentration ([1]; nominal 200 ng/mL): 110.55 ± 3.0%; Auto-sampler at 15°C (1h) stability, percent of nominal concentration ([2]; nominal 2 ng/mL): 94.90 ± 2.54%; Auto-sampler at 15°C (1h) stability, percent of nominal concentration ([2]; nominal 200 ng/mL): 98.05 ± 6.15%"

# From paper PMC5045800 (Journal of chromatography. B, Analytical technologies in …, 2016)
